Active and inactive are the calls of the source. The rule behind the calls is not given here.
Assays:
[1] = Inhibition of spheroid count in IPF patient derived human Airway basal cell incubated for 14 days by Bright-field microscopy analysis; assay type: functional, cell-based
How it was run: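 Airway basal cells from bronchial brushings of IPF patients, 10⁴ cells in Matrigel on transwell inserts with 1:1 BEGM/DMEM. Treated 14 days (1–50 nM per methods; 0.1–50 nM per legend), medium changed every 7 days.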

[2] = target: T1, Protein deacetylase HDAC6 (Homo sapiens) (UniProt Q9UBN7); test: Inhibition of HDAC6 in human NB-4 cells assessed as increase in acetylation of alpha-tubulin at 5 uM incubated for 30 hrs by western blot analysis; assay type: cell-based
T1 sequence (whole entry): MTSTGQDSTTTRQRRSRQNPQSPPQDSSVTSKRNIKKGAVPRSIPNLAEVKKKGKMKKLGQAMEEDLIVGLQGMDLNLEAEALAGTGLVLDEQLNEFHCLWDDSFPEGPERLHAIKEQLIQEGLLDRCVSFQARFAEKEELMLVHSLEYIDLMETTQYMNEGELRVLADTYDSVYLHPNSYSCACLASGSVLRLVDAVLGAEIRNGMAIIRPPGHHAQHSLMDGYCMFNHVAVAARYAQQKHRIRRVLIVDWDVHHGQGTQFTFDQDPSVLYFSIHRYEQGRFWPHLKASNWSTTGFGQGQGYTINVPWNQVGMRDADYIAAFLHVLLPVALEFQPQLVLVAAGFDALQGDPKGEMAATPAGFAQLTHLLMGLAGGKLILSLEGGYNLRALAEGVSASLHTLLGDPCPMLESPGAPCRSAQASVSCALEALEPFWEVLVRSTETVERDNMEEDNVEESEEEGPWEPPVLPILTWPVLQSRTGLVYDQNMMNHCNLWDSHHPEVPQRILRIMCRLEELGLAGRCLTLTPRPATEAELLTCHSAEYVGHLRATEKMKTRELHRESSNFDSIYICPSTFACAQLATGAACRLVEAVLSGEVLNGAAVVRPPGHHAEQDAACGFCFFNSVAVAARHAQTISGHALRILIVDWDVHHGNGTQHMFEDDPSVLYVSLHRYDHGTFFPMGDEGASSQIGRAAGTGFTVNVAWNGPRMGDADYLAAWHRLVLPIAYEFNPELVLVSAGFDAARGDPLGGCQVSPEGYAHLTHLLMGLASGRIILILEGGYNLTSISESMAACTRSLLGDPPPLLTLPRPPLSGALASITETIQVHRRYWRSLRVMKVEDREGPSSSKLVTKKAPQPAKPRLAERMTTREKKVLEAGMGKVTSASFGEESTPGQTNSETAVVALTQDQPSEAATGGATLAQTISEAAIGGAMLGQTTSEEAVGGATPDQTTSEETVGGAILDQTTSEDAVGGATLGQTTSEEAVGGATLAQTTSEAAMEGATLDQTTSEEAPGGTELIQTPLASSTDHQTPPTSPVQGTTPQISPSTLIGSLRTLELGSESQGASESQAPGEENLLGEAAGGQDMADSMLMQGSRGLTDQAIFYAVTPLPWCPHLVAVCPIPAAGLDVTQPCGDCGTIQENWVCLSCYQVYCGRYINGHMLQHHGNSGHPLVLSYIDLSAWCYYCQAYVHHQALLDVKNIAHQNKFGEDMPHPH
How it was run: (§1)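 Whole lysates (35 μg) and acid-extracted histones (2 μg) run on SDS-PAGE and blotted for acetylated tubulin or acetyl-histone H3; GAPDH or H4 as loading controls.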

Histone deacetylase 8 = target: T2, Histone deacetylase 8 (Homo sapiens, UniProt Q9BY41); test: Inhibition of human recombinant HDAC8 using FLUOR DE LYS fluorometric substrate pre-incubated for 15 mins and followed by substrate addition and measured after 60 mins by microplate reader assay
T2 sequence (Q9BY41 whole entry): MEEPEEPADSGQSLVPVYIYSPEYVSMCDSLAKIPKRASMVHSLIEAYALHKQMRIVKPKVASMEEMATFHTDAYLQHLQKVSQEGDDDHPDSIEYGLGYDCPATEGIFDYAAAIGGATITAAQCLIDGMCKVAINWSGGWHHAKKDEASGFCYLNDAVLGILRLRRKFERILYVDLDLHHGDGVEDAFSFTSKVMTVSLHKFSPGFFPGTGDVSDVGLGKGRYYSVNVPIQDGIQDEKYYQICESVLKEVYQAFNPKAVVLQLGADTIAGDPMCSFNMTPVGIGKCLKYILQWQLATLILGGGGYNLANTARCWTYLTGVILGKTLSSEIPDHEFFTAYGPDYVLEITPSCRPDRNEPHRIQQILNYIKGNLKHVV
How it was run: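 Recombinant human HDAC8 at 0.45 U/reaction with 0.5% DMSO; DMSO-only enzyme served as control. Enzyme preincubated 15 min with compound, then Fluor de Lys substrate added (50 μM final) for 1 h at 30 °C. Quenched with 2 μM TSA in Developer II for a further 1 h at 30 °C. Fluorescence read at ex 370/em 450 nm. IC50 from nonlinear dose-response fit.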

[3] = Chemical stability of the compound at pH 3 incubated for 24 hrs by HPLC-UV analysis; assay type: physicochemical; settings: buffer, read-out: Stability
How it was run: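 Compound from 10 mM DMSO stock diluted to 250 μM (2.5% DMSO) in 50 mM acetic acid, pH 3.0. Held 24 h at 25 °C with orbital shaking. Analysed by RP-18 HPLC with UV at 254 nm. Percent remaining = peak area at 24 h / peak area at T0 × 100. Run in triplicate and averaged.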

[4] = Metabolic stability in human liver microsome assessed as apparent decay constant at 5 uM in presence of NADPH incubated up to 60 mins by HPLC analysis; assay type: ADME; settings: microsomes, 1 h
How it was run: (§2)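 Compound at 5 μM, added in MeCN, incubated at 37 °C in 100 mM phosphate buffer pH 7.4 with 0.5 mg/mL human liver microsomal protein. Reaction started with an NADPH-generating system (2 mM NADPH, glucose-6-phosphate, G6P dehydrogenase, MgCl2). Stopped with MeCN at time points over 0–60 min. Remaining compound measured by RP-18 HPLC-UV at 254 nm, in triplicate. First-order depletion constant k; CLint = k × incubation volume / microsomal protein.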

Histone deacetylase 1 = Histone deacetylase 1 (Homo sapiens, UniProt Q13547); test: Inhibition of HDAC1 in human U87 cells assessed as increase in acetylation of histone H3 at 5 uM incubated for 30 hrs by western blot analysis; assay type: cell-based; how it was run: as §1
[5] = target: T1, Protein deacetylase HDAC6 (Homo sapiens); test: Inhibition of HDAC6 in human U87 cells assessed as increase in acetylation of alpha-tubulin at 5 uM incubated for 30 hrs by western blot analysis; assay type: cell-based; how it was run: as §1
[6] = Inhibition of cell proliferation in IPF patient derived human Airway basal cell incubated for 14 days by MTT assay; assay type: functional, cell-based; settings: 336 h
How it was run: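 IPF patient airway basal cell 3D organoid cultures (10⁴ cells in Matrigel, 1:1 BEGM/DMEM) treated 14 days at 1–50 nM, medium changed weekly. Proliferation read by colorimetric MTT on day 14. Mean ± SEM of triplicates, n=3; repeated-measures ANOVA/Friedman test. Reported IC50 is the mean of the count-based and MTT-based IC50s.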

[7] = Metabolic stability in human liver microsome assessed as intrinsic clearance at 5 uM in presence of NADPH incubated up to 60 mins by HPLC analysis; assay type: ADME; settings: microsomes, 1 h; how it was run: as §2

Chain of Histone deacetylase 1 (Q13547 whole entry): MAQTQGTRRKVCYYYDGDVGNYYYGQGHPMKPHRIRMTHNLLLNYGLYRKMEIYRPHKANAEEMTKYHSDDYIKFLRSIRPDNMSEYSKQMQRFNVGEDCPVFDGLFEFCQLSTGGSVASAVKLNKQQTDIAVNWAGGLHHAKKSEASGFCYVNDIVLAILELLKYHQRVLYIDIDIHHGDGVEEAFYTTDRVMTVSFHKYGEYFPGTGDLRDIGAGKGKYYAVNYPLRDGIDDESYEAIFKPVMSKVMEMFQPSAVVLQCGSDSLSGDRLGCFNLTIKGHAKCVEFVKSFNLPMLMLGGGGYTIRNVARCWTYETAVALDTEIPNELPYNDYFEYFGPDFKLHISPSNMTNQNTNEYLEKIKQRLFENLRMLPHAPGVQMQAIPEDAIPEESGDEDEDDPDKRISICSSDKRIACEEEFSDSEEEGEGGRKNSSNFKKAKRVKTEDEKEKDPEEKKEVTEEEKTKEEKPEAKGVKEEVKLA

| Structure (SMILES) | IC50 [1] [nM] | inhibition [2] | IC50 (Histone deacetylase 8) [nM] | remaining at 24 h [3] [%] | K [4] [min⁻¹] | inhibition (Histone deacetylase 1) | inhibition [5] | IC50 [6] [nM] | CLH [7] [µL/min/mg] |
| --- | --- | --- | --- | --- | --- | --- | --- | --- | --- |
| CN1CCC2(CC1)c1ccccc1N(Cc1ccc(C(=O)NO)cc1)C2c1ccccc1F (racemic) | 6.38 | Active | 3490 | 98 | 0.01297 | Active | Active | 0.16 | 27.43 |
| CC1(C)c2ccccc2N(Cc2ccc(C(=O)NO)cc2)C1c1cccnc1 (racemic) | 7.31 | Active | 2170 | 89 | 0.01357 | inactive | Active | 7.31 | 25.46 |

— ChEMBL document CHEMBL5226322, “Harnessing the Role of HDAC6 in Idiopathic Pulmonary Fibrosis: Design, Synthesis, Structural Analysis, and Biological Evaluation of Potent Inhibitors” (J Med Chem, 2021)
